Results published in ChEMBL document CHEMBL1148462, “A novel class of phosphonate nucleosides. 9-[(1-phosphonomethoxycyclopropyl)methyl]guanine as a potent and selective anti-HBV agent” (J Med Chem, 2004).

Columns and labels:
[1] = system: HepG2; assay: Cytotoxic activity in HepG2 2.2.15 cell line; type: functional; settings: Homo sapiens
[2] = system: HepG2; assay: (§1) Compound tested for anti-HBV (hepatitis B virus) activity in HepG2 2.2.15 cell line; type: functional, cell-based; settings: Homo sapiens
Summary of the method: (§2)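 HBV-producing HepG2 2.2.15 cells cultured in DMEM/10% FBS with 400 μg/mL G418, seeded at 1.5 × 10⁴ cells/well and grown 2 days to 80–90% confluence. Medium then switched to 2% FBS. Compounds at 0–100 μM (fivefold steps) added every other day for 9 days. Day-10 supernatant boiled, serially diluted and HBV DNA quantified by TaqMan real-time PCR (40 cycles) to derive EC50.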

[3] = system: HepG2; assay: as §1; type: functional; settings: Homo sapiens; summary of the method: as §2
[4] = Oral bioavailability in rat; type: ADME, organism-based; settings: in vivo
[5] = system: Human alphaherpesvirus 1; assay: […] of herpes simplex virus (HSV-1)
[6] = system: Human immunodeficiency virus 1; assay: Concentration required for inhibition of replication of human immunodeficiency virus (HIV-1); type: functional

EC50 [2] [µM]	bioavailability [4] [%]	Structure (SMILES)	CC50 [1] [µM]	EC80 [3] [µM]	Inhibition [5] [µM]	Inhibition [6] [µM]
8	–	Cc1nc(N)nc2c1ncn2CC1(OCP(=O)(O)O)CC1	> 1000	–	–	–
> 30	–	Cc1cn(CC2(OCP(=O)(O)O)CC2)c(=O)[nH]c1=O	> 1000	–	–	–
0.5	–	CCOc1nc(N)nc2c1ncn2CC1(OCP(=O)(O)O)CC1	> 1000	3	–	–
8	–	Nc1ncnc2c1ncn2CC1(OCP(=O)(O)O)CC1	> 1000	–	–	–
4	> 5	Nc1ncc2ncn(CC3(OCP(=O)(O)O)CC3)c2n1 [BESIFOVIR]	> 1000	–	–	–
> 30	–	CCNc1nc(N)nc2c1ncn2CC1(OCP(=O)(O)O)CC1	> 1000	–	–	–
1.5	–	Nc1nc(Cl)c2ncn(CC3(OCP(=O)(O)O)CC3)c2n1	> 1000	7.5	–	–
0.5	–	Nc1nc(O)c2ncn(CC3(OCP(=O)(O)O)CC3)c2n1 [LB80317]	> 1000	2.3	> 30	> 30

Structure (SMILES)	EC50 [2] [µM]	bioavailability [4] [%]	CC50 [1] [µM]	EC80 [3] [µM]	Inhibition [5] [µM]	Inhibition [6] [µM]
Nc1ncnc2c1ncn2CCOCP(=O)(O)O [ADEFOVIR]	2	–	–	44	–	–
